This note sets out measurements from article PMC10288510 (Journal of the American Chemical Society, 2023).

A short description of data set [1]: CF assay: carrier-mediated heptaarginine. The format is in vitro ADME. As to conditions: EYPC⊃CF LUVs, 1 μM Trp-Arg7, pEC50 from EC50 in mM, 10% error (SD). The essentials: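 Egg-yolk phosphatidylcholine LUVs (4 μM phospholipid) loaded with self-quenched carboxyfluorescein; efflux read as dequenching (λex 492 nm, λem 517 nm) over time. Carrier added at t = 50 s, Trp-Arg7 (1 μM) at 100 s, Triton X-100 lysis at 600 s for normalisation. Kinetics run across carrier concentrations; normalised traces converted to dose–response curves; Hill fit gives Ymax, EC50 and Ea.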

Data set [2] can be described thus: CF assay: cargo dose-response with COSAN 2 as carrier. It is filed as in vitro ADME. To be noted: for transport of cargo by COSAN 2 (in words): EYPC⊃CF liposomes, 4 μM COSAN 2, pH 7.4; for Et (transport efficiency = Ymax (pEC50)/f, f = 41.8): EYPC vesicles, 4 μM COSAN 2, n.a = no detectable activity, 10% error (SD).

Peptide text beside a SMILES is read from it.

`O=C(O)CCCc1ccc2ccc3cccc4ccc1c2c34` [PyBu, pyrenebutyrate]: in data set [1], the “Ea (activator efficiency = Ymax (pEC50)/f, f = 20.6)” value is given as 4.8.
With `NCCCC[C@H](NC(=O)[C@H](CCCCN)NC(=O)[C@H](CCCCN)NC(=O)[C@@H](N)Cc1c[nH]c2ccccc12)C(=O)O` [Trp-(Lys)3, tryptophan-trilysine] (H-WKKK-OH), the “transport of cargo by COSAN 2 (in words)” value in data set [2] was “not transported”.
As for `N[C@@H](Cc1c[nH]c2ccccc12)C(=O)NCC(=O)NCC(=O)NCC(=O)NCC(=O)NCC(=O)NCC(=O)O` [Trp-Gly6, tryptophan-hexaglysine] (H-WGGGGGG-OH), the “transport of cargo by COSAN 2 (in words)” value in data set [2] is given as “not transported”.
For the molecule `NCCCC[C@H](NC(=O)[C@H](CCCCN)NC(=O)[C@H](CCCCN)NC(=O)[C@H](CCCCN)NC(=O)[C@H](CCCCN)NC(=O)[C@H](CCCCN)NC(=O)[C@H](CCCCN)NC(=O)[C@@H](N)Cc1c[nH]c2ccccc12)C(=O)O` [Trp-Lys7, tryptophan-heptalysine] (H-WKKKKKKK-OH), the “transport of cargo by COSAN 2 (in words)” value in data set [2] is on record as “efficient transport”.
For `CC(C)C[C@H](NC(=O)[C@@H](NC(=O)[C@@H](N)Cc1ccc(O)cc1)[C@@H](C)O)C(=O)N[C@H](C(=O)N[C@H](C(=O)N[C@@H](CCCCN)C(=O)O)C(C)C)[C@@H](C)O` [Tyr-Thr-Leu-Thr-Val-Lys, tyrosine-threonine-leucine-threonine-valine-lysine] (H-YTLTVK-OH), in data set [2], the “transport of cargo by COSAN 2 (in words)” value is “not transported”.
For phalloidin, the “transport of cargo by COSAN 2 (in words)” value in data set [2] is “not transported”.
Take polylysine: the “Et (transport efficiency = Ymax (pEC50)/f, f = 41.8)” value in data set [2] turned out to be 10.0.
As to protamine, in data set [2], the “Et (transport efficiency = Ymax (pEC50)/f, f = 41.8)” value worked out at 9.0.
